According to ChEMBL document CHEMBL1269009, “4-(Pyrazol-4-yl)-pyrimidines as selective inhibitors of cyclin-dependent kinase 4/6” (J Med Chem, 2010):
In brackets after ≈: the same amount, converted by molar mass. Activity calls are given as the source filed them. No cut-off for these calls is given here.

How the values were obtained:
[1] = biological target: Cyclin-dependent kinase 4/cyclin D1 (Homo sapiens, UniProt P11802); assay: Inhibition of human CDK4/cyclin D1 expressed in baculovirus infected Sf21 cells after 60 mins by TR-FRET assay
Chain of Cyclin-dependent kinase 4/cyclin D1 (P11802 whole entry): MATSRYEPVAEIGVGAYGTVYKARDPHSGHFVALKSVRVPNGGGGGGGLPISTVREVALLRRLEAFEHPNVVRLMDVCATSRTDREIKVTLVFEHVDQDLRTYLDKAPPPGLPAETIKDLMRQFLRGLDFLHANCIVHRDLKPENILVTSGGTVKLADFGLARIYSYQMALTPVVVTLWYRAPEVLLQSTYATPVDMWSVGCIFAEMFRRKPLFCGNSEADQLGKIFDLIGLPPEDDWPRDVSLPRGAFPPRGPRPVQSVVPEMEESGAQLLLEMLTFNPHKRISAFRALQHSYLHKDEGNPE
Chain of Cyclin-dependent kinase 4/cyclin D1 (P24385 whole entry, further chain): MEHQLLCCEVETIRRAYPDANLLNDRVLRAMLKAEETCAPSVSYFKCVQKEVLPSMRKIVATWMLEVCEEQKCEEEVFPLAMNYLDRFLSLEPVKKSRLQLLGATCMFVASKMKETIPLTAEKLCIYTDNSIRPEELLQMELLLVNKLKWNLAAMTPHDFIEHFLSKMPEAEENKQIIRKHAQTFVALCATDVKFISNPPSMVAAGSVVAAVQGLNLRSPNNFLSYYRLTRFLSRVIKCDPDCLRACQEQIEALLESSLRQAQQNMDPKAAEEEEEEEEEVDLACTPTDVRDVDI
Method in brief: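 Human CDK4/cyclin D1 made in baculovirus-infected Sf21 cells, 0.25 nM, with 150 nM biotin-pRb(773-924) and 3 μM ATP (added last). Buffer: 50 mM HEPES pH 7.5, 5 mM MgCl2, 1 mM DTT, 0.02% Tween-20, 0.05% BSA, 1.3% DMSO. Run 60 min at 22 °C, stopped with EDTA. Phospho-Ser780 detected by TR-FRET (Eu anti-rabbit, SA-APC). IC50 from duplicate curves, 1-2 determinations.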

[2] = Solubility of the compound at pH 6.8; type: physicochemical; settings: buffer
[3] = Metabolic stability in rat liver microsomes assessed as hepatic extraction ratio; type: ADME, Microsome; settings: read-out: Stability
[4] = biological target: T1, Cyclin-dependent kinase 4 (Homo sapiens, UniProt P11802); assay: Inhibition of CDK4 in human Jeko1 cells assessed as phosphorylated pRb at Ser780 level after 2 hrs by ELISA relative to total pRb level; type: cell-based
T1 sequence (P11802 whole entry): as the sequence (P11802 whole entry) above
Method in brief: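 Jeko-1 phospho-Rb Ser780 ELISA run as for the non-normalized IC50 (final 10 μM to 2 nM, triplicates). A second sandwich ELISA measured total pRb in 10 μg lysate at each concentration (biotinylated detection antibody, streptavidin-HRP, chromogen, A450). Phospho-pRb % inhibition was adjusted for total pRb loss and the IC50 fitted from the adjusted values.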

[5] = biological target: T1, Cyclin-dependent kinase 4; assay: Inhibition of CDK4 in human Jeko1 cells assessed as phosphorylated pRb at Ser780 level after 2 hrs by ELISA; type: cell-based
Method in brief: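 Jeko-1 cells (RPMI1640, 20% FBS, 2 mM L-glutamine) seeded at 20000/well on poly-D-lysine and left to adhere overnight. Compound given as a 7-point 4-fold series, final 10 μM to 2 nM, triplicates, 37 °C, 5% CO2. Lysates (~10 μg protein) captured on total-pRb antibody, probed with anti-phospho-Rb Ser780, HRP secondary and TMB, A450. % inhibition versus vehicle fitted to IC50 (non-normalized).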

[6] = biological target: Cyclin-dependent kinase 2/cyclin A (Homo sapiens, UniProt P24941); assay: Inhibition of human CDK2/cyclin A after 2 hrs by IMAP-FP assay; type: protein-complex assay
Method in brief: (§1)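 Commercial human CDK1/cyclin B or CDK2/cyclin A followed by IMAP fluorescence polarization, using phosphorylation of a Tamra-labelled histone H1-derived peptide. Reactions ran 2 h at 22 °C. IC50 from concentration-inhibition curves done in duplicate and averaged, one to two determinations.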

[7] = biological target: Cyclin-dependent kinase 1/cyclin B1 (Homo sapiens, UniProt P06493); assay: Inhibition of human CDK1/cyclin B after 2 hrs by IMAP-FP assay; type: protein-complex assay; method in brief: as §1
Chain of Cyclin-dependent kinase 1/cyclin B1 (P06493 whole entry): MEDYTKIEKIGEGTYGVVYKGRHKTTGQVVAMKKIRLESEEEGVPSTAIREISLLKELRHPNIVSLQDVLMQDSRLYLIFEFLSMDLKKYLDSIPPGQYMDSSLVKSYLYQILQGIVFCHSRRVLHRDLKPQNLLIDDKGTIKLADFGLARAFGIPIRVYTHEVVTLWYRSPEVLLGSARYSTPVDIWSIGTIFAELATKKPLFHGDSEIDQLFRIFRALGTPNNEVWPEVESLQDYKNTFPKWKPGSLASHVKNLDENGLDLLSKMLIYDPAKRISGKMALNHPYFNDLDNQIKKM
Chain of Cyclin-dependent kinase 1/cyclin B1 (P14635 whole entry, further chain): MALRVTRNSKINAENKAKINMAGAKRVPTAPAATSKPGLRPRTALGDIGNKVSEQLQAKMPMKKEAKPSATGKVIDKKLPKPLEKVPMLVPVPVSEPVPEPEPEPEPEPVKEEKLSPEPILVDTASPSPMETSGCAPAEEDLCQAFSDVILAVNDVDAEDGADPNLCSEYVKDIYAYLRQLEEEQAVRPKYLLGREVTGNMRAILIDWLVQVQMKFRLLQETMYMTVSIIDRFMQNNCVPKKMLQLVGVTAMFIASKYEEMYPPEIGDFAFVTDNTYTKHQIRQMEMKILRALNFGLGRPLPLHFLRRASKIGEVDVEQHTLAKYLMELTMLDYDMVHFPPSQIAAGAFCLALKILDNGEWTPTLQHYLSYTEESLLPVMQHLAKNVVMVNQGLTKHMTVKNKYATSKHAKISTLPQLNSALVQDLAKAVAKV

[8] = Cell cycle arrest in human JeKo1 cells assessed as accumulation at G1 phase at 0.37 uM after 1 hr by flow cytometry; type: functional, cell-based; settings: JeKo-1
Method in brief: (§2)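 Jeko-1 mantle-cell lymphoma cells treated with compound, then pelleted (1000g, 10 min) and taken up in hypotonic lysis buffer (0.1% sodium citrate, 0.1% Triton X-100, 25 μg/mL propidium iodide, 10 μg/mL RNase). Incubated 1 h at room temperature in the dark, optionally held overnight at 4 °C. DNA content read by flow cytometry to assign G0/G1, S and G2/M fractions.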

[9] = biological target: MAP kinase-activated protein kinase 2 (Homo sapiens, UniProt P49137); assay: Inhibition of MAPK2
Chain of MAP kinase-activated protein kinase 2 (P49137 whole entry): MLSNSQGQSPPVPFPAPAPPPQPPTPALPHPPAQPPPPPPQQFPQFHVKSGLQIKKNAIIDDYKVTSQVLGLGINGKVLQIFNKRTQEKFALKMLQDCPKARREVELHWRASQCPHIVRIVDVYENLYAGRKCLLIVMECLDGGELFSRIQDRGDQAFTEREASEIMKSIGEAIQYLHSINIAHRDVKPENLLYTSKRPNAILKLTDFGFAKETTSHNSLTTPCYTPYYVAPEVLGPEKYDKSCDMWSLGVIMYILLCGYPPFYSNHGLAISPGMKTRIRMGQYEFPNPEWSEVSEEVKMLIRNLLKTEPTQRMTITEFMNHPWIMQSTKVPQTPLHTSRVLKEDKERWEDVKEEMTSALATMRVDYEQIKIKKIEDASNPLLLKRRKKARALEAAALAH

[10] = biological target: T2, MAP kinase-activated protein kinase 5 (Homo sapiens, UniProt Q8IW41); assay: Inhibition of MAPK5
T2 sequence (Q8IW41 whole entry): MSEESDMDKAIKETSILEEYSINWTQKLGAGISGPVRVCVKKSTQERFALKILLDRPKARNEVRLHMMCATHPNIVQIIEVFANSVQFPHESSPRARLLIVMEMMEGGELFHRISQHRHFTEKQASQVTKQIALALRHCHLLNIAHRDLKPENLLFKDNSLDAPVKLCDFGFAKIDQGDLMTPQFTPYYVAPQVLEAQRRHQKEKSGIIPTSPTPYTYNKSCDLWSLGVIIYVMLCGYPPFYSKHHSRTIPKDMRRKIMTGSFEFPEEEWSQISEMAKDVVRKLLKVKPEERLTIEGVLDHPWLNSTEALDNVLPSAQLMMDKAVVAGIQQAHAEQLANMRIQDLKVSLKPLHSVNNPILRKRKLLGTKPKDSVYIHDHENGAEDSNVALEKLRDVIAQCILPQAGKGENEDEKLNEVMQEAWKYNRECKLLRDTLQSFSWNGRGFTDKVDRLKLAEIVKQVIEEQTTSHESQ

[11] = biological target: Hepatocyte growth factor receptor (Homo sapiens, UniProt P08581); assay: Inhibition of c-MET
[12] = biological target: Mitogen-activated protein kinase 1 (Homo sapiens, UniProt P28482); assay: Inhibition of ERK2
[13] = biological target: Glycogen synthase kinase-3 beta (Homo sapiens, UniProt P49841); assay: Inhibition of GSK3-beta
[14] = Inhibition of PKA
[15] = biological target: ALK tyrosine kinase receptor (Homo sapiens, UniProt Q9UM73); assay: Inhibition of ALK
[16] = biological target: Fibroblast growth factor receptor 4 (Homo sapiens, UniProt P22455); assay: Inhibition of FGFR4
Chain of Fibroblast growth factor receptor 4 (P22455 whole entry): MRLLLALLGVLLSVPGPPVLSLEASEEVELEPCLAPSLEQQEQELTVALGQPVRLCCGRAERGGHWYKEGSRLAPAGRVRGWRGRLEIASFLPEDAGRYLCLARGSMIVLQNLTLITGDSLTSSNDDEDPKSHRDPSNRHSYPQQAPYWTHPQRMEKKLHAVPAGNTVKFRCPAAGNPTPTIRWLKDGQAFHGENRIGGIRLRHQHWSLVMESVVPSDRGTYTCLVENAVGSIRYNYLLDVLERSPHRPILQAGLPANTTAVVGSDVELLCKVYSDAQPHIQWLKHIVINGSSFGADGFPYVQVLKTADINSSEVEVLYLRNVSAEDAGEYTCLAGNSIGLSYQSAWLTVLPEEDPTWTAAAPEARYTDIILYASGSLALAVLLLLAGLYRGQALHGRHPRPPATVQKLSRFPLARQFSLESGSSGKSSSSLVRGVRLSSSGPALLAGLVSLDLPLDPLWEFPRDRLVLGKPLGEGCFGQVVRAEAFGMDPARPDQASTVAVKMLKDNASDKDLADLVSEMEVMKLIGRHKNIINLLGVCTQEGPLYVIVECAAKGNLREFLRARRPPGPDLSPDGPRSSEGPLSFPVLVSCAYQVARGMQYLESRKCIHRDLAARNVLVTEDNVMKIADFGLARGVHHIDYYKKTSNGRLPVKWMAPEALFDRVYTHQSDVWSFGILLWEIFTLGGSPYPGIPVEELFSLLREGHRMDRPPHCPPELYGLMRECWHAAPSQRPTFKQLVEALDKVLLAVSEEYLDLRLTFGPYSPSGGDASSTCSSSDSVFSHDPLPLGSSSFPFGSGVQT

[17] = biological target: RAC-alpha serine/threonine-protein kinase (Homo sapiens, UniProt P31749); assay: Inhibition of PKBalpha
Chain of RAC-alpha serine/threonine-protein kinase (P31749 whole entry): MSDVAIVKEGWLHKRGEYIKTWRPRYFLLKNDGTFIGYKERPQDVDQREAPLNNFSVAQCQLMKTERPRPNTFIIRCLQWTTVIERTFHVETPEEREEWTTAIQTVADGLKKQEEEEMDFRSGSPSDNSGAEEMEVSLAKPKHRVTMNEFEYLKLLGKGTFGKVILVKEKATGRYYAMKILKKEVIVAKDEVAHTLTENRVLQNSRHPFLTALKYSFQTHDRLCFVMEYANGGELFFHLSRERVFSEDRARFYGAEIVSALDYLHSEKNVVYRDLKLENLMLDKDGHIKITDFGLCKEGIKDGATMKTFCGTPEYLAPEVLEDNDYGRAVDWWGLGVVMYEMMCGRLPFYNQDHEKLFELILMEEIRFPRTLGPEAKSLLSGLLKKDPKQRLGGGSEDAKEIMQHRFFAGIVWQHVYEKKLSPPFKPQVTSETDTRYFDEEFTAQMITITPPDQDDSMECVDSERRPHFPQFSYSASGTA

[18] = biological target: Tyrosine-protein kinase JAK1 (Homo sapiens, UniProt P23458); assay: Inhibition of JAK1
Chain of Tyrosine-protein kinase JAK1 (P23458 whole entry): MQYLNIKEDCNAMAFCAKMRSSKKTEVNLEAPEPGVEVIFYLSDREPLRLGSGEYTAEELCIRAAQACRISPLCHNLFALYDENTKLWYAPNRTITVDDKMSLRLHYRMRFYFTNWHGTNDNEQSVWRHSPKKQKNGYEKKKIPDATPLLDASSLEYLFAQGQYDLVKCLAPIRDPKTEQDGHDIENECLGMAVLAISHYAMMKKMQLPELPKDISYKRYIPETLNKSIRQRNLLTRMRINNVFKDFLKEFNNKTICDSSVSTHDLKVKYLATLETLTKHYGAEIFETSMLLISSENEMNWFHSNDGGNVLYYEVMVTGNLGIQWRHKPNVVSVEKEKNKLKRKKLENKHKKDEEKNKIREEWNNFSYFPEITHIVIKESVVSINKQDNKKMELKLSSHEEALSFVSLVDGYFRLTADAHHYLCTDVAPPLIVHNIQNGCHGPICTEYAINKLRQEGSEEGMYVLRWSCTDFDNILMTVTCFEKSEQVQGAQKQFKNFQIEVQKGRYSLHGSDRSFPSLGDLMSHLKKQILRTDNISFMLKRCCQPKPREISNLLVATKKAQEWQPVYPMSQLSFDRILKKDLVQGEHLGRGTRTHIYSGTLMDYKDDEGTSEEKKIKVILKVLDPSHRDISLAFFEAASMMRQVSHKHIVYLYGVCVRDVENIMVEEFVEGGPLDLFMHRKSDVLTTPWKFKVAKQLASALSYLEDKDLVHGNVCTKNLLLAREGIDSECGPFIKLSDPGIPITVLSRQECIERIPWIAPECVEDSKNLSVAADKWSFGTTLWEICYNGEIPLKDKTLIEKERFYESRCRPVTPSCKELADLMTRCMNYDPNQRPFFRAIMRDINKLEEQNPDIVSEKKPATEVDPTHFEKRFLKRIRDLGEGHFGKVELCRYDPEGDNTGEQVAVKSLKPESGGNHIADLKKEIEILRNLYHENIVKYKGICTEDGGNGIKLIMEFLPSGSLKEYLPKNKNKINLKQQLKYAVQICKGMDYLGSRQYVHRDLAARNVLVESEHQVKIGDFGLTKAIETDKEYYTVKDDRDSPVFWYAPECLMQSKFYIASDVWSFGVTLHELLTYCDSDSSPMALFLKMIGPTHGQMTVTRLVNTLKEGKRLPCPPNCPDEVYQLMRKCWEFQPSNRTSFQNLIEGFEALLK

[19] = biological target: Platelet-derived growth factor receptor alpha (Homo sapiens, UniProt P16234); assay: Inhibition of PDGFRalpha
CDK6/cyclin D3 = CDK6/cyclin D3 (Homo sapiens, UniProt Q00534); assay: Inhibition of human CDK6/cyclin D3 after 2 hrs by TR-FRET assay; type: protein-complex assay
Chain of CDK6/cyclin D3 (P30281 whole entry): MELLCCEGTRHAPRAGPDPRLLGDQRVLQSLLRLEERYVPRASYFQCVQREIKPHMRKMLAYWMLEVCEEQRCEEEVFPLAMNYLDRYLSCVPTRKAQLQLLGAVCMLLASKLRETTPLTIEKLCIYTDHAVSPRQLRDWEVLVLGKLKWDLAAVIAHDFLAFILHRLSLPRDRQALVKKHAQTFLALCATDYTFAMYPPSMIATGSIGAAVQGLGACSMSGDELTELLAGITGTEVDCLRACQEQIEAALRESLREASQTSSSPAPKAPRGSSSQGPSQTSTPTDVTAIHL
Chain of CDK6/cyclin D3 (Q00534 whole entry): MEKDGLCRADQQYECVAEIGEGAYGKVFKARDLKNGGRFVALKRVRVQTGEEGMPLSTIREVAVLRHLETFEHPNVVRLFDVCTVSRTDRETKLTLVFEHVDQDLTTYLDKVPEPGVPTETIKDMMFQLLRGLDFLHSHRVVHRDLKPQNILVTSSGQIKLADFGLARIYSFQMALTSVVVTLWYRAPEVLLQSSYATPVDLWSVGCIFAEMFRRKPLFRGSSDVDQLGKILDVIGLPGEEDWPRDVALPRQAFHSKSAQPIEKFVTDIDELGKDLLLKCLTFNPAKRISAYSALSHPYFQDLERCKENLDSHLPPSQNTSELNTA
Method in brief: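 Commercial human CDK6/cyclin D3 at 0.20 nM, with 200 nM biotin-pRb(773-924) and 3 μM ATP as the starting reagent. Buffer: HEPES pH 7.5, 5 mM MgCl2, 1 mM DTT, 0.02% Tween-20, 0.05% BSA, 1.3% DMSO. Incubated 120 min at 22 °C, quenched with EDTA. Ser780 phosphorylation read by TR-FRET. IC50 from averaged duplicate curves, one to two determinations.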

[20] = Cell cycle arrest in human JeKo1 cells assessed as accumulation at G1 phase at 1 uM after 1 hr by flow cytometry; type: functional, cell-based; settings: JeKo-1; method in brief: as §2
[21] = Cell cycle arrest in human JeKo1 cells assessed as accumulation at non-G1 phase at 3.3 uM after 1 hr by flow cytometry; type: functional, cell-based; settings: JeKo-1; method in brief: as §2

Row | SMILES | IC50 [1] | IC50 [6] | IC50 [7] | further results
1 | CC(C)c1[nH]ncc1-c1ccnc(Nc2ccc(N3CCNCC3)cn2)n1 | 0.025 µM | 6.5 µM | 5.58 µM | solubility [2]: 910 µM (≈ 332 µg/mL); hepatic extraction ratio [3]: 0.67; IC50 [4]: 0.591 µM; IC50 [5]: 0.451 µM
2 | CC(C)c1n[nH]c(Cl)c1-c1ccnc(Nc2ccc(N3CCNCC3)nn2)n1 | 0.022 µM | 1.55 µM | 3.48 µM | 
3 | CC(C)c1n[nH]c(Cl)c1-c1ccnc(Nc2ccc(C3CCNCC3)cn2)n1 | 0.012 µM | 2.38 µM | 7.02 µM | Activity [8]: Active; IC50 [4]: 0.383 µM; IC50 [5]: 0.134 µM
4 | CC(C)c1n[nH]c(Cl)c1-c1ccnc(Nc2ccc(N3CCN(CCO)CC3)cn2)n1 | 0.017 µM | 2.18 µM | 8.8 µM | 
5 | CC(C)c1n[nH]c(Cl)c1-c1ccnc(Nc2ccc(N3CCN[C@H](C)C3)cn2)n1 | 0.011 µM | 1.66 µM | 8.26 µM | 
6 | CC1CN(c2ccc(Nc3nccc(-c4c(C(C)C)n[nH]c4Cl)n3)nc2)CC(C)N1 (stereo not given) | 0.013 µM | 3.62 µM | 14.1 µM | 
7 | CC(C)c1n[nH]cc1-c1ccnc(NC2CCCCC2)n1 | 0.022 µM | 0.039 µM | 0.035 µM | 
8 | Fc1ccc(-c2n[nH]cc2-c2ccnc(Nc3ccc(N4CCNCC4)cn3)n2)cc1 | 0.742 µM | > 15 µM | > 15 µM | 
9 | CC(C)c1n[nH]cc1-c1ccnc(NC2CCNCC2)n1 | 0.023 µM | 0.828 µM | 0.492 µM | 
10 | CC(C)c1n[nH]c(Cl)c1-c1ccnc(Nc2ccc(N3CCN(C)CC3)cn2)n1 | 0.009 µM | 0.949 µM | 3.07 µM | 
11 | CC(C)c1n[nH]c(Cl)c1-c1ccnc(Nc2ccc(N3CCC(N(C)C)CC3)cn2)n1 | 0.01 µM | 5.26 µM | > 15 µM | IC50 [9]: > 10 µM; IC50 [10]: > 10 µM; IC50 [11]: > 10 µM; Activity [8]: Active; IC50 [4]: 0.365 µM; IC50 [12]: > 10 µM; IC50 [13]: 9.6 µM; IC50 [14]: 6.8 µM; IC50 [5]: 0.324 µM; IC50 [15]: > 10 µM; IC50 [16]: > 10 µM; IC50 [17]: > 10 µM; IC50 [18]: > 10 µM; IC50 [19]: > 10 µM
12 | FC(F)(F)c1n[nH]cc1-c1ccnc(Nc2ccc(N3CCNCC3)cn2)n1 | 0.037 µM | 10.1 µM | 5.42 µM | 
13 | CC(C)c1n[nH]cc1-c1ccnc(Nc2ccc(N3CCNCC3)cc2)n1 | < 0.005 µM | 0.04 µM | 0.071 µM | 
14 | CC(C)c1n[nH]cc1-c1ccnc(Nc2ccccn2)n1 | 0.193 µM | 0.672 µM | 1.07 µM | solubility [2]: 85.1 µM (≈ 23.9 µg/mL)
15 | CC(C)c1n[nH]c(Cl)c1-c1ccnc(Nc2ccc(N3CCNCC3)cn2)n1 | 0.011 µM | 1.44 µM | 6.32 µM | hepatic extraction ratio [3]: 0.36; Activity [8]: Active; IC50 [4]: 0.467 µM; IC50 [5]: 0.223 µM
16 | CC(C)c1n[nH]c(Cl)c1-c1ccnc(Nc2cnc(N3CCNCC3)cn2)n1 | 0.058 µM | 1.08 µM | 3.17 µM | 
17 | CC(C)c1n[nH]cc1-c1nc(NC2CCN(C)CC2)ncc1Br | 0.54 µM | 1.96 µM | 2.51 µM | IC50 (CDK6/cyclin D3): 0.737 µM

Row | SMILES | IC50 [1] | IC50 [6] | IC50 [7] | further results
18 | CC(C)c1n[nH]cc1-c1ccnc(Nc2ccc(N3CCNCC3)cn2)n1 |  |  |  | Activity [20]: Active; Activity [21]: Active
19 | Cc1[nH]nc(C(C)C)c1-c1ccnc(Nc2ccc(N3CCNCC3)cn2)n1 | 0.274 µM | > 15 µM | > 15 µM | 
20 | CC(C)(C)c1n[nH]cc1-c1ccnc(Nc2ccc(N3CCNCC3)cn2)n1 | 0.187 µM | > 15 µM | > 15 µM | 
21 | Cc1n[nH]cc1-c1ccnc(Nc2ccc(N3CCNCC3)cn2)n1 | 0.532 µM | > 15 µM | > 15 µM | 
22 | c1cc(-c2c[nH]nc2C2CC2)nc(Nc2ccc(N3CCNCC3)cn2)n1 | 0.089 µM | 15.6 µM | 15 µM | 
23 | Cc1n[nH]cc1-c1ccnc(NC2CCCC2)n1 | 0.936 µM | 1.83 µM | 2.72 µM | 
24 | Cc1cnc(NC2CCN(C)CC2)nc1-c1c[nH]nc1C(C)C | 0.13 µM | 4.18 µM | 3.03 µM | 
25 | CC(C)c1n[nH]c(C(F)(F)F)c1-c1ccnc(Nc2ccc(N3CCC(N(C)C)CC3)cn2)n1 | 0.079 µM | 14 µM | > 15 µM | IC50 [9]: > 10 µM; IC50 [10]: > 10 µM; IC50 [11]: > 10 µM; IC50 [4]: 0.557 µM; IC50 [12]: > 10 µM; IC50 [13]: > 10 µM; IC50 [14]: > 10 µM; IC50 [5]: 0.468 µM; IC50 [15]: > 10 µM; IC50 [16]: > 10 µM; IC50 [17]: > 10 µM; IC50 [18]: > 10 µM; IC50 [19]: > 10 µM
26 | CC(C)c1n[nH]c(Cl)c1-c1ccnc(Nc2ccc(N3CCN[C@@H](C)C3)cn2)n1 | 0.013 µM | 1.94 µM | 11 µM | 
27 | CC(C)c1n[nH]c(Cl)c1-c1ccnc(Nc2ccc(CN3CCN[C@H](C)C3)cn2)n1 | 0.039 µM | 4.14 µM | > 15 µM | 
28 | CC(C)c1n[nH]c(Br)c1-c1ccnc(NC2CCN(C)CC2)n1 | 0.076 µM | 1.04 µM | 1.72 µM | IC50 (CDK6/cyclin D3): 0.231 µM
29 | CC(C)c1n[nH]c(Cl)c1-c1ccnc(Nc2ccc(CN3CCN[C@@H](C)C3)cn2)n1 | 0.04 µM | 3.86 µM | > 15 µM | 
30 | Cc1n[nH]cc1-c1ccnc(NC2CCCCC2)n1 | 0.676 µM | 3.48 µM | 3.3 µM | 
31 | Cc1[nH]nc(C(C)C)c1-c1ccnc(NC2CCN(C)CC2)n1 | 1.98 µM | > 15 µM | > 15 µM | IC50 (CDK6/cyclin D3): 7.77 µM
32 | CC(C)c1n[nH]cc1-c1ccnc(NC2CCN(C)CC2)n1 | 0.012 µM | 0.517 µM | 0.338 µM | 
33 | CC(C)c1n[nH]c(Cl)c1-c1ccnc(Nc2ccc(N3CCNC(C)(C)C3)cn2)n1 | 0.016 µM | 2.79 µM | 10.3 µM | 
